Measurements as given in ChEMBL document CHEMBL3091412, “Discovery of an irreversible HCV NS5B polymerase inhibitor” (Bioorg Med Chem Lett, 2013).
Active and inactive are the calls of the source. No cut-off for these calls is given here.

Experiments:
Hepatitis C virus = assay: Antiviral activity against HCV Con1 in eplicon cells after 3 days by RT-PCR analysis; assay type: functional, organism-based, Hepacivirus hominis; settings: isolate Con1, 72 h
Method in brief: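 HCV 1b-Con1 replicon cells seeded at 5000 cells/well one day before treatment; inhibitor in DMSO added as 10 serial twofold dilutions in duplicate (final 0.5% DMSO, 5% FBS). Harvested 3 days post dosing; replicon RNA quantified by real-time RT-PCR (Taqman), GAPDH RNA as endogenous control; EC50 calculated.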

[1] = Irreversible inhibition of HCV1b NS5B delta21 polymerase by radiolabeled nucleotide incorporation assay; parameters: species or system Hepatitis C virus subtype 1b
Hepacivirus hominis [2] = assay: Inhibition of HCV NS3 protease
Hepacivirus hominis [3] = assay: Inhibition of HCV NS3 helicase
[4] = system: Human immunodeficiency virus; assay: Inhibition of HIV RNA-dependent DNA polymerase
Enterovirus C = assay: Inhibition of Poliovirus RNA-dependent RNA polymerase

Compound	EC50 (Hepatitis C virus) [µM]	IC50 [1] [µM]	inhibition (Hepacivirus hominis [2])	inhibition (Hepacivirus hominis [3])	inhibition [4]	inhibition (Enterovirus C)
COc1ccc2cc(Cn3c(C(=O)O)c(-c4ccc[nH]c4=O)c4cc(C)c(F)cc43)c(Cl)nc2c1	0.01	0.006	–	–	–	–
Cc1ccc2nc(Cl)c(Cn3c(C(=O)O)c(-c4ccc[nH]c4=O)c4cc(C)c(F)cc43)cc2c1	0.025	0.02	–	–	–	–
Cc1cc2c(-c3ccc[nH]c3=O)c(C(=O)O)n(Cc3cc(F)cnc3Cl)c2cc1F	1	0.012	–	–	–	–
Cc1cc2c(-c3ccc[nH]c3=O)c(C(=O)O)n(Cc3cc4cc(F)c(F)cc4nc3Cl)c2cc1F	0.03	0.01	–	–	–	–
Cc1cc2c(-c3ccc[nH]c3=O)c(C(=O)O)n(Cc3c(Cl)nc4ccccc4c3Cl)c2cc1F	> 1	0.06	–	–	–	–
Cc1cc2c(-c3ccc[nH]c3=O)c(C(=O)O)n(Cc3cc4ccccc4nc3Cl)c2cc1F	–	–	inactive	inactive	inactive	inactive
